Activity calls are given as the source filed them. The calls are words filed in the database; no cut-off is given here.
How the values were obtained:
[1] = Inhibition of GST tagged human BCL-XL deltaC25 using biotin-DLRPEIRIAQELRIZIGDEFNETYTRR as substrate […] measured after 4 hrs by AlphaSCREEN assay
[2] = Inhibition of GST tagged human/mouse chimeric MCL-1 using biotin-DLRPEIRIAQELRIZIGDEFNETYTRR as substrate incubated for 40 mins followed by substrate addition measured after 4 hrs by AlphaSCREEN assay
[3] = Inhibition of GST tagged human BCL-XL deltaC25 by surface plasmon resonance assay
[4] = Inhibition of human BCL-2 deltaC22 by surface plasmon resonance assay
In short: (§1)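 Biacore solution competition. Protein (10 nM) preincubated 2 h with compound (12.5−0.0001 μM, 10-step half-log series) in HEPES running buffer pH 7.4 with EDTA and 0.005% Tween 20. Injected over a CM5 chip carrying wild-type or inert mBIM BH3 peptide. IC₅₀ by nonlinear curve fit. GST tag removed from BCL-XL and MCL-1 before use.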

[5] = Inhibition of human BCL-W deltaC23 C29S/A128E mutant by surface plasmon resonance assay; in short: as §1
[6] = Inhibition of GST tagged human/mouse chimeric MCL-1 by surface plasmon resonance assay
[7] = Inhibition of mouse A1 deltaC20 P10K/C113S mutant by surface plasmon resonance assay; in short: as §1
MEF [8] = experiment: Cytotoxicity against MCL deficient mouse embryonic fibroblast cells assessed as reduction in cell viability in presence of 1 % fetal calf serum measured after 24 hrs by propidium iodide staining based flow cytometric analysis; type: functional
In short: (§2)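 MEFs (WT, MCL-1−/−, MCL-1−/−/BAX−/−/BAK−/−) seeded at 1 × 10⁴ cells/well in FMA medium with 1% FCS, 24 h before dosing. Four-point dilutions: 0.168−0.00005 μM for ABT-737, 25−3.13 μM for others; final DMSO 0.2%, duplicate wells, 24 h. Cells stained with PI, flow cytometry on 1000 events. PI-negative fraction normalized to DMSO vehicle; EC₅₀ by nonlinear regression, mean ± SEM of three experiments.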

MEF [9] = experiment: Cytotoxicity against wild type mouse embryonic fibroblast cells assessed as reduction in cell viability in presence of 1 % fetal calf serum measured after 24 hrs propidium iodide staining based flow cytometric analysis; type: functional; in short: as §2
MEF [10] = experiment: Cytotoxicity against MCL-1/BAX/BAK deficient mouse embryonic fibroblast cells assessed as reduction in cell viability in presence of 1 % fetal calf serum measured after 24 hrs propidium iodide staining based flow cytometric analysis; type: functional; in short: as §2
MEF [11] = experiment: Cytotoxicity against mouse embryonic fibroblast cells assessed as reduction in cell viability in presence of 10 % fetal calf serum measured after 24 hrs propidium iodide staining based flow cytometric analysis; type: functional
COLO 205 = experiment: Cytotoxicity against BCL-XL dependent human COLO205 cells assessed as reduction in cell viability measured after 48 hrs by CellTitre-Glo assay; type: functional, cell-based
In short: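 COLO205 cells (WT or BAK−/−/BAX−/−), kept in RPMI-1640 with 10% FCS, seeded at 3 × 10³ cells/well in medium with 10 or 1% FCS. Dosed one day later with six-point serial dilutions (0.0003−10 μM 1:8 for BH3 mimetics; 0.1−25 μM 1:3 for benzoylureas). Viability normalized to matched DMSO vehicle; EC₅₀ by curve fit.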

MEF [12] = experiment: Cytotoxicity against MCL-1deficient MEF cells assessed as release of cytochrome c from mitochondria at 25 uM FACS analysis; type: functional, Mus musculus
In short: (§3)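 MEFs at 1.5 × 10⁵ cells/well in FMA medium with 1% FCS, 3 h rest, then compounds for 18 h (final DMSO 0.25%) beside a vehicle control. Cells permeabilized with 0.025% digitonin on ice for 5 min, then fixed in 1% paraformaldehyde. Stained with anti-cytochrome c (1:100) and a PE secondary in saponin buffer. FL2 read on 10 000 events for % cells with low cytochrome c. Four experiments; multiple unpaired t test (Holm−Sidak, α = 0.01).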

MEF [13] = experiment: Cytotoxicity against wild type MEF cells assessed as release of cytochrome c from mitochondria FACS analysis; type: functional, cell-based; conditions: Mus musculus; in short: as §3
MEF [14] = experiment: Cytotoxicity against MCL-1/BAX/BAK deficient MEF cells assessed as release of cytochrome c from mitochondria by FACS analysis; type: functional, cell-based; conditions: Mus musculus; in short: as §3
MEF [15] = experiment: Cytotoxicity against MCL-1deficient MEF cells assessed as release of cytochrome c from mitochondria at 2.5 uM FACS analysis; type: functional, Mus musculus; in short: as §3

For `CSC[C@H](NC(=O)N(Cc1ccc(C)cc1)C(=O)c1ccc(-c2ccccc2)cc1)C(=O)O`, the IC50 [1] was 13.1 µM and the IC50 [2] was 44 µM.

With `Cc1ccc(CN(C(=O)N[C@@H](CS(=O)(=O)CC23CC4CC(CC(C4)C2)C3)C(=O)O)C(=O)c2ccc3c(c2)CCN(Cc2ccccc2-c2ccc(Cl)cc2)C3)cc1` the IC50 [1] was 0.04 µM, the IC50 [2] was 1.8 µM and the IC50 [3] was 0.044 µM. For the same compound, the IC50 [4] was 0.107 µM, the IC50 [5] was greater than 12.5 µM and the IC50 [6] was greater than 12.5 µM. For the same compound, the IC50 [7] was 5.9 µM.

In the case of `Cc1ccc(CN(C(=O)N[C@@H](CS(=O)(=O)Cc2ccccc2)C(=O)O)C(=O)c2ccc(-c3ccccc3)cc2)cc1`, the IC50 [1] is reported as 0.59 µM, the IC50 [2] is reported as 11.6 µM and the IC50 [3] is reported as 1.8 µM. For the same compound, the IC50 [4] was greater than 12.5 µM, the IC50 [5] was greater than 12.5 µM and the IC50 [6] was greater than 12.5 µM. For the same compound, the IC50 [7] was greater than 12.5 µM.

In the case of `Cc1ccc(CN(C(=O)N[C@@H](CS(=O)(=O)CC2CCCCC2)C(=O)O)C(=O)c2ccc3c(c2)CCN(Cc2ccccc2-c2ccc(Cl)cc2)C3)cc1`, the IC50 [1] is reported as 0.04 µM, the IC50 [2] is reported as 1.8 µM and the IC50 [3] is reported as 0.041 µM. The IC50 [4] was 0.018 µM, the IC50 [5] was 6.8 µM and the IC50 [6] was greater than 12.5 µM. For the same compound, the IC50 [7] was 4.6 µM, the EC50 (MEF [8]) was 19.2 µM and the Activity (MEF [9]) was “inactive”. The Activity (MEF [10]) was “inactive”, the Activity (MEF [11]) was “inactive” and the Activity (COLO 205) was “inactive”. The Activity (MEF [12]) was 30%, the Activity (MEF [13]) was “inactive” and the Activity (MEF [14]) was “inactive”.

For `CCCN(C(=O)N[C@@H](CSCc1ccccc1)C(=O)O)C(=O)c1ccc(-c2ccccc2)cc1`, the IC50 [1] was 31 µM, the IC50 [2] was 28 µM and the EC50 (MEF [8]) was greater than 25 µM. The Activity (MEF [12]; Mus musculus) was “inactive”, the Activity (MEF [13]) was “inactive” and the Activity (MEF [14]) was “inactive”.

For `Cc1ccc(CN(C(=O)N[C@@H](CSCc2ccccc2)C(=O)O)C(=O)c2ccc3c(c2)CCN(Cc2ccccc2-c2ccc(Cl)cc2)C3)cc1`, the IC50 [1] was 0.21 µM, the IC50 [2] was 2 µM and the IC50 [3] was 0.24 µM. The IC50 [4] was 0.152 µM, the IC50 [5] was 10 µM and the IC50 [6] was greater than 12.5 µM. The IC50 [7] was 4.6 µM.

Compound `Cc1ccc(CN(C(=O)N[C@@H](CSCc2ccccc2)C(=O)O)C(=O)c2ccc(-c3ccccc3)cc2)cc1` has an IC50 [1] of 0.51 µM and an IC50 [2] of 7.7 µM.

In the case of `Cc1ccc(CN(C(=O)N[C@@H](CS(=O)(=O)CC23CC4CC(CC(C4)C2)C3)C(=O)O)C(=O)c2ccc(-c3ccccc3)cc2)cc1`, the IC50 [1] is reported as 0.19 µM, the IC50 [2] is reported as 6.1 µM and the IC50 [3] is reported as 0.42 µM. It also gave an IC50 [4] of 9.4 µM, an IC50 [5] greater than 12.5 µM and an IC50 [6] greater than 12.5 µM. The IC50 [7] was 6.8 µM.

In the case of `Cc1ccc(CN(C(=O)N[C@@H](CSCc2ccccc2)C(=O)O)C(=O)c2ccc(-c3cccc(-c4ccccc4-c4ccc(Cl)cc4)c3)cc2)cc1`, the IC50 [1] is reported as 0.24 µM and the IC50 [2] is reported as 1.5 µM.

With `Cc1ccc(CN(C(=O)N[C@@H](CCCc2ccccc2)C(=O)O)C(=O)c2ccc(-c3ccccc3)cc2)cc1` the IC50 [1] was 1.09 µM and the IC50 [2] was 8 µM.

`Cc1ccc(CN(C(=O)NCCSCc2ccccc2)C(=O)c2ccc(-c3ccccc3)cc2)cc1` showed an IC50 [1] greater than 100 µM and an IC50 [2] greater than 100 µM.

With `Cc1ccc(CN(C(=O)N[C@@H](CS(=O)(=O)Cc2ccccc2)C(=O)O)C(=O)c2ccc3c(c2)CCN(Cc2ccccc2-c2ccc(Cl)cc2)C3)cc1` the IC50 [1] was 0.17 µM, the IC50 [2] was 5.3 µM and the IC50 [3] was 0.133 µM. For the same compound, the IC50 [4] was 0.066 µM, the IC50 [5] was greater than 12.5 µM and the IC50 [6] was greater than 12.5 µM. For the same compound, the IC50 [7] was greater than 12.5 µM.

With `Cc1ccc(CN(C(=O)N[C@@H](CS(=O)(=O)CC2CCCCC2)C(=O)O)C(=O)c2ccc(-c3ccccc3)cc2)cc1` the IC50 [1] was 0.46 µM, the IC50 [2] was 10 µM and the IC50 [3] was 0.62 µM. For the same compound, the IC50 [4] was greater than 12.5 µM, the IC50 [5] was greater than 12.5 µM and the IC50 [6] was greater than 12.5 µM. It also gave an IC50 [7] greater than 12.5 µM.

`Cc1ccc(CN(C(=O)N[C@@H](COCc2ccccc2)C(=O)O)C(=O)c2ccc(-c3ccccc3)cc2)cc1` gave an IC50 [1] of 0.38 µM and an IC50 [2] of 11.8 µM.

For `COC(=O)[C@H](CSCc1ccccc1)NC(=O)N(Cc1ccc(C)cc1)C(=O)c1ccc(-c2ccccc2)cc1`, the IC50 [1] was greater than 100 µM and the IC50 [2] was greater than 100 µM.

In the case of `CN(C)CC[C@H](CSc1ccccc1)Nc1ccc(S(=O)(=O)NC(=O)c2ccc(N3CCN(Cc4ccccc4-c4ccc(Cl)cc4)CC3)cc2)cc1[N+](=O)[O-]` [ABT 737], the IC50 [1] is reported as 0.004 µM, the IC50 [2] is reported as 40 µM and the IC50 [3] is reported as less than 0.00025 µM. It also gave an IC50 [4] of less than 0.00025 µM, an IC50 [5] of 0.012 µM and an IC50 [6] greater than 12.5 µM. The EC50 (MEF [8]) was 0.013 µM, the Activity (MEF [9]) was “inactive” and the Activity (MEF [10]) was “inactive”. The Activity (MEF [15]) was greater than 90%.
